# Shown are actives, neighbours in structure and some others; about 6.7% of the full set was active somewhere.
# T cruzi repl – T. cruzi replication inhibition. T. cruzi beta-gal in NIH3T3, luminescence, 90 h. inhibition, % (no concentration beside the values). hit rate 1.4% among 300,000. AID 1885;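 active = mean inhibition across valid replicates above about 55%, limit read from the data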;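 note: signal also drops with host cell toxicity which is not excluded here; higher percent means less beta-gal luminescence so fewer parasites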
#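 System – NIH/3T3 host cells with β-galactosidase reporter T. cruzi · Doses – single 50 nL compound addition per well in DMSO · Reagent – 5000 T. cruzi trypomastigotes/well · Medium – Low-serum DMEM with 2% FBS · Timing – ≥90 h infection period, 3 h prior cell attachment · Evaluation – parasite load inhibition, % · Technique – GalScreen luminescence, 60 min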
# CSC inhib – cancer stem cell inhibition; cancer stem cell-like cells viability, luminescence; inhibition, % at 7.5 µM; hit rate 1.1% among 300,000; in the data active = inhibition above about 75%; tested in HMLE shEcad cells
# Beta apoptosis – beta cell apoptosis inhibition; INS-1E cytokine-induced death, ATP luminescence, 48 h; percent of positive-control rescue, neutral wells zero; protection from apoptosis, % (concentration not given with the values); hit rate 0.8% among 300,000; AID 435005;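 active = Every replicate reaches about 75%, or at least half do and their mean reaches it too, limit read from the data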;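 note: higher means more ATP so stronger rescue from cytokine killing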
# CHOP inh – blocks CHOP induction under ER stress. CHO-K1 CHOP-promoter luciferase, tunicamycin-induced, 15-18 h. hit rate 3.8% among 220,000. inhibition, % at 10 µM;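 active = compounds that reduced the stress-induced luciferase reporter signal by more than about 70% of percent inhibition, limit read from the data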
# NR3A LBD binder – modulators (binders) of human NR3A ligand-binding domain | Tm shift relative to glycine control, % at 25 µM | hit rate 2.5% among 340,000 | AID 1259313 | NR3A LBD differential scanning fluorimetry, Tm shift; 0% = protein alone, 100% = glycine-bound protein;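 active = melting temperature shift of at least 10% of the positive control shift, at one fixed dose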
# PREPL inh – inhibitors of human prolyl oligopeptidase-like enzyme PREPL; Q4J6C6; recombinant PREPL, fluorescence polarization activity-based probe; inhibition, % at 5.96 µM; hit rate 0.68% among 320,000; AID 2751
# Target sequence (Q4J6C6 whole entry, looked up): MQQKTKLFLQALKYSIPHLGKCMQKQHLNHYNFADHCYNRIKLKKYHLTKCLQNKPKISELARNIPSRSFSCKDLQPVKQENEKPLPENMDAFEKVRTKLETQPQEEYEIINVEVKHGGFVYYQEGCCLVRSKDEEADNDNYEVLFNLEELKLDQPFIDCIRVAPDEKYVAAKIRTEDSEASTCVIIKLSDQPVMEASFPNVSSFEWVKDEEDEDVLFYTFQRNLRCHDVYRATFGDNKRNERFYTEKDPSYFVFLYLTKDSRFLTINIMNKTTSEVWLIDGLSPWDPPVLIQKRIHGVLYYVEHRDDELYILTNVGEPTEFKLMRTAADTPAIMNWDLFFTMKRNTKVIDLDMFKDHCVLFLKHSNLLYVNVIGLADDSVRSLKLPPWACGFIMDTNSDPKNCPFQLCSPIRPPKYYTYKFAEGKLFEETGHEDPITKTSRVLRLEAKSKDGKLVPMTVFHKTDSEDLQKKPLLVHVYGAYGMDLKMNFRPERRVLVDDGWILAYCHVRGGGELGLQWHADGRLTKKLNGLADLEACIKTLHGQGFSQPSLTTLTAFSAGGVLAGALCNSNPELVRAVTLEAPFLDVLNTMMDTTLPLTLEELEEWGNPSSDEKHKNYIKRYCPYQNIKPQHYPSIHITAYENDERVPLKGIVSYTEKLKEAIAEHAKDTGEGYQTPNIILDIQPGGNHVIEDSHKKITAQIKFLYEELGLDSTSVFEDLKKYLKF
# PREPL inh cf – confirmation of human PREPL enzyme inhibitors. AID 2803. recombinant PREPL, fluorescence polarization activity probe. inhibition, % at 5.96 µM. hit rate 67% among 2,000. shares compounds with PREPL inh
# Numbers stand for hits; 0 = inactive; ? = inconclusive; - = no result shown. Cut-off read from the data, not from the text of the source, unless noted: active = inhibition above about 43%; inactive = the rest.
SMILES,T cruzi repl,CSC inhib,Beta apoptosis,CHOP inh,NR3A LBD binder,PREPL inh,PREPL inh cf
CS(=O)(=O)c1ccc(NC(=O)CCCc2nc3ccccc3c(=O)[nH]2)cc1,0,0,0,-,0,0,-
CCCCCNC(=O)c1ccc2c(=O)n(CCCN3CCCC3=O)c(=S)[nH]c2c1,0,0,0,0,0,0,-
O=C(Nc1nccs1)c1c(O)c2c([nH]c1=O)CCCC2,0,0,0,0,0,0,-
Cc1ccc(NC(=O)c2ccc(=O)[nH]n2)cc1S(=O)(=O)Nc1ccccc1Cl,-,0,0,-,0,0,-
CC(C)N(c1ccccc1)c1ccc(NC(=O)COC(=O)CCN2C(=O)c3cccc([N+](=O)[O-])c3C2=O)cc1,0,0,0,0,0,59,60
CC(C)(C)OC(=O)NCc1ccc(NC(=O)c2nc[nH]c2C(=O)NCCCCCCNC(=O)c2[nH]cnc2C(=O)Nc2ccc(CNC(=O)OC(C)(C)C)cc2)cc1,-,0,0,-,0,0,-
CN(C)c1ccc(C(C[N+](=O)[O-])c2c(N)n(C)c(=O)n(C)c2=O)c(F)c1C#N (centres undefined),0,-,-,-,0,0,-
O=C(CCNC(=O)c1ccc(Br)cc1)NC1CCCc2ccccc21 (centres undefined),0,0,0,-,0,0,-
O=C(c1cc(COc2ccc3ncccc3c2)on1)N1CCC(O)CC1,0,0,-,0,0,0,-
COc1cccc(N2CCN(c3ncnc4c3[nH]c3ccc(F)cc34)CC2C)c1 (centres undefined),?,0,110,-,0,49,47
O=C(NCc1ccccc1)c1ccc2nc(-c3ccco3)c(-c3ccco3)nc2c1,0,0,0,0,0,61,43
C=CCn1c(SCC(=O)Nc2ccc(C(=O)OCC)cc2)nnc1-c1sc(N)nc1C,0,0,0,0,0,0,-
Cn1c(=O)[nH]c(=O)c2cc(C(=O)c3cc(F)ccc3O)cnc21,0,0,0,0,0,0,-
CCOC(=O)C1CCCN(C(=O)c2ccccc2NS(=O)(=O)c2ccc(F)cc2)C1 (centres undefined),-,0,0,-,0,0,-
Cc1c(CCOC(=O)c2cc([N+](=O)[O-])cc([N+](=O)[O-])c2)sc[n+]1CC(=O)c1ccc(Br)cc1,57,0,0,0,0,54,70
O=C(Nc1ccc2nc(-c3ccco3)c(-c3ccco3)nc2c1)N1CCN(c2ccccn2)CC1,0,0,0,0,0,74,0
CCCCN1C(=N)N([C@@H](C)CN2CCC[C@H]2CN2C(N)=NC[C@@H]2Cc2ccccc2)C[C@H]1Cc1ccccc1,-,0,0,-,0,54,44
Cc1ccc(-c2cc(C(=O)O)c3cc(Br)ccc3n2)o1,0,0,0,0,0,0,-
COC(=O)C1=CN(c2ccc(F)cc2)C=C(C(=O)OC)C1c1ccc(O)cc1,0,0,0,-,0,0,-
COc1ccc2oc(=N)c(C(=O)Nc3ccc(C)cc3)cc2c1,0,0,0,-,0,-,-
Cc1[nH]nc2c1C(c1ccc(Cl)cc1)C(C#N)=C(N)O2 (centres undefined),0,0,0,0,0,0,-
CCOC(=O)c1ccccc1NC(=O)c1ccc(F)cc1,0,0,0,0,0,0,-
S=C(Nc1ccc(N2CCOCC2)cc1)Nc1ccc2nc(-c3ccco3)c(-c3ccco3)nc2c1,0,0,0,0,0,46,0
CC[C@H](C)[C@H](NS(=O)(=O)c1ccc(C)cc1)C(=O)N1CCC(C(=O)N[C@H](C(=O)O)C(C)C)CC1,0,0,0,0,0,0,-
O=C(COc1ccc(F)c(Cl)c1)Nc1ccc(N2CCOCC2)cc1,-,0,0,-,0,56,55
SMILES,T cruzi repl,CSC inhib,Beta apoptosis,CHOP inh,NR3A LBD binder,PREPL inh,PREPL inh cf
COC(=O)CC1C(=O)NCCN1C(=O)c1cc(OC)c(OC)cc1OC (centres undefined),0,0,0,-,0,0,-
Cc1ccc(/C=N\NC(=O)c2ccc3c(c2)OCO3)o1,0,0,0,-,0,0,-
Cc1ccsc1C(=O)N1CCCC(N(C)Cc2ccccc2)C1 (centres undefined),0,0,0,-,0,0,-
COc1cc(/C=N/Nc2nc3c(c(=O)n(C)c(=O)n3C)n2Cc2ccccc2)ccc1OC(=O)c1ccco1,0,0,0,0,0,80,89
O=C(C1=C[C@@H](c2ccc3c(c2)OCO3)C[C@@H](OCCCCO)O1)N1CCN(Cc2ccc3c(c2)OCO3)CC1,0,0,0,0,0,50,49
O=S(=O)(NCC(c1cccnc1)N1CCN(c2ccc(F)cc2)CC1)c1cccs1 (centres undefined),0,0,0,0,0,0,-
O=C(C1=C[C@@H](c2ccccc2)C[C@@H](OCCCCO)O1)N1CCN(Cc2ccc3c(c2)OCO3)CC1,0,0,0,0,0,57,0
COc1cc([N+](=O)[O-])ccc1NC(=O)N1CCCCCC1,0,0,0,-,0,0,-
O=C(O/N=C(\c1ccccc1)c1ccncc1)c1ccccc1Cl,0,0,0,0,0,54,0
Cc1c(-c2nnc(SCC(=O)O)n2-c2ccccc2Br)nnn1-c1ccccc1,0,0,-,0,0,0,-
CN(C)CCCNc1cc(C(C)(C)C)nc2c(-c3ccc(Cl)cc3)cnn12,0,107,0,0,0,52,49
CCN(CCCNC(=O)C1c2ccccc2C(=O)N(CCOC)C1c1ccc(F)cc1)Cc1ccccc1 (centres undefined),0,0,0,0,0,49,0
CCN(C(=O)CSc1nc(C)nc2sc3c(c12)CCC3)C1CCS(=O)(=O)C1 (centres undefined),-,0,0,-,0,54,0
CCN1C(=O)N/C(=C/c2cc(C)n(Cc3ccccc3)c2C)C1=O,0,0,0,0,0,0,-
Cc1ccc(/C=C/C(=O)Nc2ccccc2C(N)=O)cc1,0,0,0,0,0,0,-
COc1ccc(OCc2cc(C(=O)N(C)Cc3nnc(C)o3)no2)c(Cl)c1,0,0,0,-,0,0,-
COc1ccc2c(c1)C(C)=CC(C)(C)N2S(=O)(=O)c1ccc(NC(C)=O)cc1,0,0,0,-,0,0,-
COC(=O)c1[nH]c2ccc(C)cc2c1NC(=O)CN1CCCc2ccccc21,85,0,0,0,0,49,48
Cc1ccc(C2C(C(=O)c3cccs3)=C(O)C(=O)N2c2nnc(C)s2)cc1 (centres undefined),0,0,0,0,0,0,-
CCOC(=O)/C(C#N)=C\c1ccc(N2CCN(C/C=C/c3ccccc3)CC2)cc1,0,0,0,0,0,51,46
Clc1cccc(-c2ccc(C3Nc4cccc5cccc(c45)N3)o2)c1,-,-,0,-,0,49,61
COc1ccc(CCC(=O)OCC(=O)Nc2sccc2C(N)=O)cc1OC,-,0,0,-,0,48,0

# Source: PubChem BioAssay (several laboratories)
